PTPN22 act – LYP (human) phosphatase activation; Q9Y2R2; recombinant LYP, DiFMUP fluorescence; 0 = plate median, 100 = signal doubled; activation, % at 2 µM; hit rate 0.11% among 96,000;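 active means activation at 2 µM above a set limit, the mean plus 5 SD, cut at about 37% in these data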
Target sequence (Q9Y2R2 whole entry, looked up): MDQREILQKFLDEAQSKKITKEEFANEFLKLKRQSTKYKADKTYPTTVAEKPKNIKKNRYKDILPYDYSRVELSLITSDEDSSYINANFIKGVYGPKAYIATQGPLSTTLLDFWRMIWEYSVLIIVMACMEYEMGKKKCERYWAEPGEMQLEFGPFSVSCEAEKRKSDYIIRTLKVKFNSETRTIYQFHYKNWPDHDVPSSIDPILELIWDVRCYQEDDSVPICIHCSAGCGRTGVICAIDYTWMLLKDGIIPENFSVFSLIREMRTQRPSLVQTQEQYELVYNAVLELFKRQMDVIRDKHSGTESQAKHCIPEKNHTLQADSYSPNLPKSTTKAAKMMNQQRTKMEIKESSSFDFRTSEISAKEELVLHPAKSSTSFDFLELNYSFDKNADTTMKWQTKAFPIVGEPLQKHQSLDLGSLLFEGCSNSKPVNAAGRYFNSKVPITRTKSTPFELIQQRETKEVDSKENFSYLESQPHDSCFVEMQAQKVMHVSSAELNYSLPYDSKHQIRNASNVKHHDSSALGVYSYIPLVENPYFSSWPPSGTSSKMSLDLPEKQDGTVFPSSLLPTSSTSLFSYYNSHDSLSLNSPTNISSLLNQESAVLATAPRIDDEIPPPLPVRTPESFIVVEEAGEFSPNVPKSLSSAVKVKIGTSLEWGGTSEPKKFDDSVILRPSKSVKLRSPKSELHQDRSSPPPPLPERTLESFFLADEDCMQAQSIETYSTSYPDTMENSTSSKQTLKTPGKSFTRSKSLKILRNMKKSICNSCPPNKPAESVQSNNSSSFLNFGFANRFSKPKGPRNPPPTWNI
Rev-RRE block – inhibitors of HIV-1 Rev-RRE RNA interaction. P05866. inhibition, % at 8 µM. Rev peptide-RRE RNA binding, FRET. hit rate 0.79% among 97,000. AID 704;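 active means inhibition above the screen-wide mean plus 3 SD, cut at about 35% in these data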;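 further: 0% = median DMSO wells and 100% = median Neomycin B control wells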
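Assay system: labelled RRE RNA duplex and labelled Rev peptide / Medium: HEPES pH 7.5 salt buffer with EDTA / Reagent: labelled Rev peptide / Schedule: 5 + 15 min at 25 °C / Signal: FRET, excitation 480 nm, emission 540 nm donor and 671 nm acceptor / Benchmarks: DMSO and neomycin B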
FAK inh – blocks human focal adhesion kinase activity | AID 727 | inhibition, %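 (tested at 7 µM)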 | biochemical FAK kinase activity assay | Q05397 | hit rate 0.84% among 97,000; in the data active means inhibition above about 19%;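 further: 0% = DMSO and 100% = reference compound high control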
LYP inh 2 – inhibitors of human LYP (PTPN22) phosphatase. Q9Y2R2. recombinant LYP catalytic domain, DiFMUP fluorescence. inhibition, % at 2 µM. hit rate 0.21% among 96,000;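 active means inhibition at 2 µM at or above a set limit, the screen mean plus 3 SD, cut at about 24% in these data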;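 further: 0% = DMSO with enzyme and 100% = enzyme fully blocked by orthovanadate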
Active calls of the source: *; . = no result shown; [ ] = another dose, or the depositor's remark. A selection: hits, their analogues and other compounds. The true share with any hit is near 1.8%.

SMILES	PTPN22 act	Rev-RRE block	FAK inh	LYP inh 2
FC(F)(F)C(Oc1nc(Nc2ccc(Cl)cc2)nc(N2CCOCC2)n1)C(F)(F)F	12	16	1	-12
COc1ccc(-c2nnc(-c3cc4c(ccc5ccccc54)oc3=O)o2)cc1	-9	6	7	11
COc1ccc(C)cc1NC(=O)CSc1nnc(CC(=O)Nc2ccccc2C)n1C	-12	11	0	11
CCOc1ccc(C2C(C(=O)C3CC3)N3C=C(C#N)C=CC3C2(C#N)C#N)cc1 (centres undefined)	1	48*	2	2
CCOc1ccc(N2C(=O)CS/C2=C(\C(Cl)=C(Cl)Cl)[N+](=O)[O-])cc1	-25	-2	0	26*
Oc1ccc(Br)cc1/C=N/N1CCN(Cc2ccccc2)CC1	9	4	2	-5
COc1ccc(Br)cc1C1NC(=O)NC(C)=C1C(=O)N(C)C (centres undefined)	-1	10	-1	1
N#CC1=C(N)SC(N)=C(C#N)C1CCc1ccccc1	-2	79*	0	5
COc1cc(NS(C)(=O)=O)c(OC)cc1NC(=O)c1ccccc1	-11	3	-1	10
CCN(CC)C(=O)Cn1cnc2sc(C(=O)Nc3cc(OC)c(OC)c(OC)c3)c(C)c2c1=O	0	5	-1	2
COc1ccc(C2C=C(c3ccccc3)Nc3nc(CCCO)nn32)cc1 (centres undefined)	5	40*	10	-1
O=S(Cc1ccccc1)CC(O)(c1ccccc1)c1ccccc1 (centres undefined)	-1	4	6	0
Cc1ccc(-n2nnc3c(=O)n(Cc4cc(C)ccc4C)cnc32)cc1	-6	16	22*	9
CCSc1ncc(/C=N/Nc2ccc([N+](=O)[O-])cc2)n1C	-2	66*[fluorescence artefact?]	6	4
CCOC(=O)CC(=O)CSc1nc(-c2ccc3c(c2)OCO3)cc(C(F)(F)F)c1C#N	-3	61*	-3	8
Cc1ccc(-n2nnc3c(=O)n(Cc4cccc(C)c4)cnc32)cc1	1	6	1	-5
O=C(NCc1ccc2c(c1)OCO2)c1cc2ccccc2o1	-1	9	4	0
CCCn1c(Nc2ccccc2)nc2ccccc21	7	5	0	-7
CCOC(=O)CC(=O)CSc1nc2c(C)c(C)ccc2cc1C	-27	6	1	24*
C=CCn1c(COc2ccccc2)nnc1SC(C)C(=O)N/N=C/c1cc(Cl)ccc1O (centres undefined)	-4	14	-2	7
COc1ccc(C2C=C(c3cccs3)Nc3nc(CCCO)nn32)cc1 (centres undefined)	4	129*[fluorescence artefact?]	-10	-6
Cc1cc(C(=O)N/N=C/c2cccc([N+](=O)[O-])c2)c(C)o1	-2	-3	3	4
CCCCN1C(=O)C2(NNc3ccccc3O2)c2ccccc21 (centres undefined)	-6	73*	1	8
COCCNC(=O)c1c(N)n(-c2ccccc2)c2nc3ccccc3nc12	-13	3	4	16
CC1CCc2c(C(=O)Nc3nccs3)csc2C1 (centres undefined)	-64	3	5	65*
SMILES	PTPN22 act	Rev-RRE block	FAK inh	LYP inh 2
Cc1ccc(/C=C(\C#N)C(=O)Nc2c(C)cccc2C)s1	8	19	1	-10
O=C(Nc1nccs1)c1cccc(N2C(=O)c3cccc4c([N+](=O)[O-])ccc(c34)C2=O)c1	-2	51*	-1	4
Nc1nc(-c2ccc3ccccc3c2)c(C2(O)C(=O)Nc3c(Br)cc(F)cc32)s1 (centres undefined)	2	8	0	0
Cc1ccc(-c2csc3ncnc(Sc4nnc(CN5CCCCCC5=O)o4)c23)cc1	-12	0	12	10
c1ccc(-n2nnnc2-c2cnc(-c3ccncc3)nc2-c2cccs2)cc1	8	3	30*	-6
CSc1nc(N)nc(SCC(=O)Nc2ccc(Cl)cc2)c1C#N	-3	3	7	6
Cc1ccc(/C=C2\SC(=S)N(Cc3ccccc3)C2=O)o1	-6	5	-4	10
Brc1ccc(-c2cn3nc4c(nc3n2)CCCC4)cc1	-4	25	6	6
COc1ccc(-c2ccc3c(N)c(C(=O)c4cccc(OC)c4)sc3n2)cc1	-9	55*	0	7
COc1ccc(N2CC(C(=O)Nc3ccccc3C(=O)NCc3ccco3)CC2=O)cc1 (centres undefined)	3	9	2	-1
COC(=O)[C@H](Cc1ccccc1)NC(=O)NCc1ccccc1OC	4	2	0	-4
CN(C)/N=C/C=C1\CC/C(=C\c2ccc(Br)cc2)C1=O	-3	72*	1	-1
O=c1c2c(nc3cc(-c4ccc(F)cc4)[nH]n13)CCCC2	2	3	1	-4
O=C(c1cc2c(s1)-c1ccccc1S(=O)(=O)C2)N1CCN(Cc2ccccc2)CC1	-9	7	-12	7
O=C(O)C(=O)/C(=C\c1ccccc1)c1ccc2ccccc2n1	6	78*	0	-9
COc1ccc(C2N=C(N)N=C(N)N2c2ccccc2OC)cc1OC (centres undefined)	-8	1	-5	12
O=c1oc(/C=C/c2ccccc2)nc2sc3c(c12)CCC3	2	38*	0	0
O=c1cc(O)c2c(=O)n(-c3ccccc3)c3ccccc3c2o1	-8	45*	-9	8
COc1ccc(OC)c(S(=O)(=O)NCc2ccccc2)c1	-2	3	-3	2
N#C/C(C(=O)N1CCOCC1)=C1/SC(Cc2ccccc2)C(=O)N1c1ccccc1 (centres undefined)	-2	44*	-4	-1
CC(C)CNC(=O)CCc1c[nH]c2ccccc12	-5	-2	-4	8
CCCCCCc1cc2cc(C(=O)NCc3ccccc3)c(=N)oc2cc1O	-8	104*[fluorescence artefact?]	0	8
CCOC(=O)N1CCN(C(=O)CN(Cc2ccc(Cl)cc2)S(=O)(=O)c2ccc(C)cc2)CC1	-7	5	1	7
CCN(CC)c1ccc2cc(-c3nnc(-c4ccccc4)o3)c(=O)oc2c1	4	141*[fluorescence artefact?]	0	-4
O=[N+]([O-])c1ccc(/C=N/Nc2nc(N3CCCCCC3)nc(N3CCCCCC3)n2)o1	-8	46*	4	9
SMILES	PTPN22 act	Rev-RRE block	FAK inh	LYP inh 2
Cc1ccc(NC(=O)CCn2cnc3cc(C)c(C)cc32)cc1	11	3	3	-17
CCCCCCC(=O)NC(Nc1ccc(S(N)(=O)=O)cc1)C(Cl)(Cl)Cl (centres undefined)	14	6	0	-17
COC(=O)c1c(C)c2c(C)cc3ccccn3c-2c1C(=O)OC	1	46*	0	-4
C=CCn1c(SCC(=O)NC2CCS(=O)(=O)C2)nc2scc(C3CC3)c2c1=O (centres undefined)	-7	3	-1	6
COc1cc(S(=O)(=O)NCC2CCCO2)ccc1Br (centres undefined)	8	2	-2	-9
O=C1CCNc2cc3ccccc3cc21	4	44*	10	-4
CN(C)c1ccc(/C=C/c2ccncc2)cc1	-6	72*	0	10
c1ccc(-c2cc(-c3nnc4n3N=C(c3ccc5ccccc5c3)CS4)[nH]n2)cc1	-26	5	1	30*
CN(/C(=N\S(=O)(=O)c1ccccc1)C(F)(F)F)c1ccccc1	5	37*	10	0

Compound activity (PubChem BioAssay)
